Laboratory results published in ChEMBL document CHEMBL3232897, “Synthesis, antiproliferative and antibacterial activity of new amides of salinomycin” (Bioorg Med Chem Lett, 2014).
Values after ≈ are worked out from the molar mass of the structure shown.

Columns and labels:
[1] = tested on: HL-60; assay: Antiproliferative activity against human HL60 cells; format: functional, cell-based
Outline: (§1)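 IC50 is the concentration giving 50% growth inhibition, reported as mean with SD. HL-60/vinc and LoVo/DX are drug-resistant (MDR) sublines of HL-60 and LoVo. BALB/3T3 is a normal murine embryonic fibroblast line.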

[2] = Antiproliferative activity against human HL60/Vinc cells; format: functional, cell-based; outline: as §1
[3] = tested on: LoVo; assay: Antiproliferative activity against human LoVo cells; format: functional, cell-based; outline: as §1
[4] = Antiproliferative activity against human LoVo/DX cells; format: functional, cell-based; outline: as §1
[5] = tested on: BALB/3T3; assay: Antiproliferative activity mouse BALB/3T3 cells; format: cell-based; outline: as §1
[6] = tested on: HL-60; assay: Selectivity index, ratio of IC50 for mouse BALB/3T3 cells to IC50 for human HL60 cells; format: functional
Outline: (§2)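 Selectivity index is the IC50 in normal murine embryonic fibroblasts (BALB/3T3) divided by the IC50 in the respective cancer line (HL-60, HL-60/vinc, LoVo or LoVo/DX). Each IC50 is the concentration giving 50% growth inhibition. SI >1.0 is taken as favourable.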

[7] = Selectivity index, ratio of IC50 for mouse BALB/3T3 cells to IC50 for human HL60/Vinc cells; format: functional; outline: as §2
[8] = tested on: HL-60; assay: Resistance index, ratio of IC50 for human HL60/Vinc cells to IC50 for human HL60 cells; format: functional
Outline: (§3)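 Index of resistance is the IC50 in the resistant subline (HL-60/vinc or LoVo/DX) divided by the IC50 in its parental line (HL-60 or LoVo). Each IC50 is the concentration giving 50% growth inhibition. Bands are 0–2 sensitive, 2–10 moderate, above 10 strongly resistant.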

[9] = tested on: LoVo; assay: Selectivity index, ratio of IC50 for mouse BALB/3T3 cells to IC50 for human LoVo cells; format: functional; outline: as §2
[10] = Selectivity index, ratio of IC50 for mouse BALB/3T3 cells to IC50 for human LoVo/DX cells; format: functional; outline: as §2
[11] = tested on: LoVo; assay: Resistance index, ratio of IC50 for human LoVo/DX cells to IC50 for human LoVo cells; format: functional; outline: as §3
[12] = tested on: Staphylococcus aureus; assay: Antibacterial activity against Staphylococcus aureus NCTC 4163; format: functional
[13] = tested on: Staphylococcus aureus; assay: Antibacterial activity against Staphylococcus aureus ATCC 25923; format: functional
[14] = tested on: Staphylococcus aureus; assay: Antibacterial activity against Staphylococcus aureus ATCC 6538; format: functional
[15] = tested on: Staphylococcus aureus; assay: Antibacterial activity against Staphylococcus aureus ATCC 29213; format: functional
[16] = tested on: Staphylococcus epidermidis; assay: Antibacterial activity against Staphylococcus epidermidis ATCC 12228; format: functional
Outline: (§4)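 In vitro antibacterial test on Staphylococcus strains, including MRSE clinical isolates. Read-outs were growth inhibition zone (mm) and MIC (µg/ml). Ciprofloxacin was the reference antibiotic.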

[17] = tested on: Staphylococcus epidermidis; assay: Antibacterial activity against Staphylococcus epidermidis ATCC 35984; format: functional; outline: as §4
[18] = tested on: Staphylococcus epidermidis; assay: Antibacterial activity against methicillin-resistant Staphylococcus epidermidis 459/11; format: functional; outline: as §4
[19] = tested on: Staphylococcus epidermidis; assay: Antibacterial activity against methicillin-resistant Staphylococcus epidermidis 460/11; format: functional; outline: as §4
[20] = tested on: Staphylococcus epidermidis; assay: Antibacterial activity against methicillin-resistant Staphylococcus epidermidis 461/11; format: functional; outline: as §4
[21] = tested on: Staphylococcus epidermidis; assay: Antibacterial activity against methicillin-resistant Staphylococcus epidermidis 466/11; format: functional; outline: as §4
[22] = tested on: Staphylococcus epidermidis; assay: Antibacterial activity against methicillin-resistant Staphylococcus epidermidis 467/11; format: functional; outline: as §4
[23] = tested on: Staphylococcus epidermidis; assay: Antibacterial activity against methicillin-resistant Staphylococcus epidermidis 468/11; format: functional; outline: as §4
[24] = tested on: Staphylococcus epidermidis; assay: Antibacterial activity against methicillin-resistant Staphylococcus epidermidis 469/11; format: functional; outline: as §4
[25] = tested on: Staphylococcus epidermidis; assay: Antibacterial activity against methicillin-resistant Staphylococcus epidermidis 470/11; format: functional; outline: as §4
[26] = tested on: Staphylococcus epidermidis; assay: Antibacterial activity against methicillin-resistant Staphylococcus epidermidis 488/11; format: functional; outline: as §4
[27] = tested on: Staphylococcus epidermidis; assay: Antibacterial activity against methicillin-resistant Staphylococcus epidermidis 489/11; format: functional; outline: as §4

SMILES | IC50 [1] [µM] | IC50 [3] [µM] | IC50 [2] [µM] | IC50 [4] [µM] | IC50 [5] [µM] | Ratio IC50 [6] | Ratio IC50 [7] | Ratio IC50 [8] | Ratio IC50 [9] | Ratio IC50 [10] | Ratio IC50 [11] | other results
CC[C@@H](C(=O)[C@@H](C)[C@@H](O)[C@H](C)[C@@H]1O[C@@H]([C@@H](CC)C(=O)NCCCCN)CC[C@@H]1C)[C@H]1O[C@]2(C=C[C@@H](O)[C@]3(CC[C@@](C)([C@H]4CC[C@](O)(CC)[C@H](C)O4)O3)O2)[C@H](C)C[C@@H]1C | 3.7 | 21.9 | 23.1 | 12.6 | 35.1 | 9.47 | 1.52 | 6.22 | 1.6 | 2.78 | 0.58 | MIC [12]: 32 µg/mL (≈ 39 µM); MIC [13]: 32 µg/mL (≈ 39 µM); MIC [14]: 32 µg/mL (≈ 39 µM); MIC [15]: 64 µg/mL (≈ 77.9 µM); MIC [16]: 64 µg/mL (≈ 77.9 µM); MIC [17]: 32 µg/mL (≈ 39 µM); MIC [18]: 32 µg/mL (≈ 39 µM); MIC [19]: 64 µg/mL (≈ 77.9 µM); MIC [20]: 64 µg/mL (≈ 77.9 µM); MIC [21]: 64 µg/mL (≈ 77.9 µM); MIC [22]: 32 µg/mL (≈ 39 µM); MIC [23]: 32 µg/mL (≈ 39 µM); MIC [24]: 64 µg/mL (≈ 77.9 µM); MIC [25]: 64 µg/mL (≈ 77.9 µM); MIC [26]: 64 µg/mL (≈ 77.9 µM); MIC [27]: 32 µg/mL (≈ 39 µM)
CC[C@@H](C(=O)[C@@H](C)[C@@H](O)[C@H](C)[C@@H]1O[C@@H]([C@@H](CC)C(=O)NCCc2ccc(O)c(O)c2)CC[C@@H]1C)[C@H]1O[C@]2(C=C[C@@H](O)[C@]3(CC[C@@](C)([C@H]4CC[C@](O)(CC)[C@H](C)O4)O3)O2)[C@H](C)C[C@@H]1C | 2.8 | 3.9 | 6.9 | 4.3 | 5.7 | 2.05 | 0.83 | 2.48 | 1.47 | 1.34 | 1.1 | 
CC[C@@H](C(=O)[C@@H](C)[C@@H](O)[C@H](C)[C@@H]1O[C@@H]([C@@H](CC)C(=O)NCCc2ccc(F)cc2)CC[C@@H]1C)[C@H]1O[C@]2(C=C[C@@H](O)[C@]3(CC[C@@](C)([C@H]4CC[C@](O)(CC)[C@H](C)O4)O3)O2)[C@H](C)C[C@@H]1C | 2.3 | 4.1 | 6.7 | 2.3 | 45.8 | 20.27 | 6.8 | 2.98 | 11.2 | 19.57 | 0.57 | 
CC[C@@H](C(=O)[C@@H](C)[C@@H](O)[C@H](C)[C@@H]1O[C@@H]([C@@H](CC)C(=O)NCCCCNC(=O)[C@H](CC)[C@H]2CC[C@H](C)[C@H]([C@@H](C)[C@H](O)[C@H](C)C(=O)[C@H](CC)[C@H]3O[C@]4(C=C[C@@H](O)[C@]5(CC[C@@](C)([C@H]6CC[C@](O)(CC)[C@H](C)O6)O5)O4)[C@H](C)C[C@@H]3C)O2)CC[C@@H]1C)[C@H]1O[C@]2(C=C[C@@H](O)[C@]3(CC[C@@](C)([C@H]4CC[C@](O)(CC)[C@H](C)O4)O3)O2)[C@H](C)C[C@@H]1C | 2.7 | 10.7 | 13.5 | 3.9 | 19.8 | 7.28 | 1.47 | 4.95 | 1.85 | 5.13 | 0.36 | 
CC[C@@H](C(=O)[C@@H](C)[C@@H](O)[C@H](C)[C@@H]1O[C@@H]([C@@H](CC)C(=O)NCC2COCCOCCOCCOCCO2)CC[C@@H]1C)[C@H]1O[C@]2(C=C[C@@H](O)[C@]3(CC[C@@](C)([C@H]4CC[C@](O)(CC)[C@H](C)O4)O3)O2)[C@H](C)C[C@@H]1C (stereo not given in full) | 23.2 | 24.1 | 27 | 8.5 | 31.3 | 1.35 | 1.16 | 1.16 | 1.3 | 3.69 | 0.35 | 
O=C(O)c1cn(C2CC2)c2cc(N3CCNCC3)c(F)cc2c1=O [CIPROFLOXACIN] |  |  |  |  |  |  |  |  |  |  |  | MIC [12]: 0.25 µg/mL (≈ 0.754 µM); MIC [14]: 0.25 µg/mL (≈ 0.754 µM); MIC [15]: 0.5 µg/mL (≈ 1.51 µM); MIC [16]: 0.25 µg/mL (≈ 0.754 µM); MIC [17]: 0.125 µg/mL (≈ 0.377 µM); MIC [18]: 16 µg/mL (≈ 48.3 µM); MIC [19]: 0.125 µg/mL (≈ 0.377 µM); MIC [20]: 0.25 µg/mL (≈ 0.754 µM); MIC [21]: 2 µg/mL (≈ 6.04 µM); MIC [22]: 16 µg/mL (≈ 48.3 µM); MIC [23]: 16 µg/mL (≈ 48.3 µM); MIC [24]: 8 µg/mL (≈ 24.1 µM); MIC [25]: 0.125 µg/mL (≈ 0.377 µM); MIC [26]: 16 µg/mL (≈ 48.3 µM); MIC [27]: 0.25 µg/mL (≈ 0.754 µM)

Further molecules by falling IC50 [1], results first:

IC50 [1] [µM] | IC50 [3] [µM] | SMILES | IC50 [2] [µM] | IC50 [4] [µM] | IC50 [5] [µM] | Ratio IC50 [6] | Ratio IC50 [7] | Ratio IC50 [8] | Ratio IC50 [9] | Ratio IC50 [10] | Ratio IC50 [11] | other results
5.7 | 6.9 | C#CCNC(=O)[C@H](CC)[C@H]1CC[C@H](C)[C@H]([C@@H](C)[C@H](O)[C@H](C)C(=O)[C@H](CC)[C@H]2O[C@]3(C=C[C@@H](O)[C@]4(CC[C@@](C)([C@H]5CC[C@](O)(CC)[C@H](C)O5)O4)O3)[C@H](C)C[C@@H]2C)O1 | 11.3 | 3.9 | 37.1 | 6.47 | 3.29 | 1.97 | 5.4 | 9.6 | 0.56 | 
4.4 | 32.5 | CC[C@@H](C(=O)[C@@H](C)[C@@H](O)[C@H](C)[C@@H]1O[C@@H]([C@@H](CC)C(=O)NCCc2c[nH]cn2)CC[C@@H]1C)[C@H]1O[C@]2(C=C[C@@H](O)[C@]3(CC[C@@](C)([C@H]4CC[C@](O)(CC)[C@H](C)O4)O3)O2)[C@H](C)C[C@@H]1C | 33.1 | 34.8 | 34.5 | 7.79 | 1.04 | 7.46 | 1.06 | 0.99 | 1.07 | 
2 | 8.1 | CC[C@@H](C(=O)[C@@H](C)[C@@H](O)[C@H](C)[C@@H]1O[C@@H]([C@@H](CC)C(=O)Nc2ccc(NC(=O)[C@H](CC)[C@H]3CC[C@H](C)[C@H]([C@@H](C)[C@H](O)[C@H](C)C(=O)[C@H](CC)[C@H]4O[C@]5(C=C[C@@H](O)[C@]6(CC[C@@](C)([C@H]7CC[C@](O)(CC)[C@H](C)O7)O6)O5)[C@H](C)C[C@@H]4C)O3)cc2)CC[C@@H]1C)[C@H]1O[C@]2(C=C[C@@H](O)[C@]3(CC[C@@](C)([C@H]4CC[C@](O)(CC)[C@H](C)O4)O3)O2)[C@H](C)C[C@@H]1C | 16.1 | 2.8 | 20.2 | 10.07 | 1.26 | 7.99 | 2.49 | 7.2 | 0.35 | 
0.04 | 0.17 | COc1cccc2c1C(=O)c1c(O)c3c(c(O)c1C2=O)C[C@@](O)(C(=O)CO)C[C@@H]3O[C@H]1C[C@H](N)[C@H](O)[C@H](C)O1 [DOXORUBICIN] | 1.8 | 6.5 | 0.5 | 12 | 0.27 | 44.5 | 2.82 | 0.07 | 37.94 | 
